Measured values: ChEMBL document CHEMBL2390929, “New nitric oxide donating 1,2,4-triazole/oxime hybrids: synthesis, investigation of anti-inflammatory, ulceroginic liability and antiproliferative activities” (Bioorg Med Chem, 2013)

Experiments:
SF-295 = test: Cytotoxicity against human SF295 cells assessed as cell growth at 10^-5 M after 48 hrs by SRB assay; assay type: functional; conditions: SF-295, 48 h, read-out: Activity
Summary of the method: (§1)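 NCI 60-cell-line primary one-dose screen across nine tumour subpanels. Compound added at a single concentration of 10^-5 M and cultures incubated 48 h. Endpoint was sulforhodamine B protein staining read spectrophotometrically, with growth expressed as percent of untreated control cells.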

NCI-H460 = test: Cytotoxicity against human NCI-H460 cells assessed as cell growth at 10^-5 M after 48 hrs by SRB assay; assay type: functional; conditions: NCI-H460, 48 h, read-out: Activity; summary of the method: as §1
SN12C = test: Cytotoxicity against human SN12C cells assessed as cell growth at 10^-5 M after 48 hrs by SRB assay; assay type: functional; conditions: read-out: Activity
Summary of the method: (§2)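 NCI-60 one-dose screen across nine tumour subpanels. Each agent added once at 10^-5 M, cultures incubated 48 h. Endpoint is sulforhodamine B protein staining read spectrophotometrically. Output is percent growth of treated cells relative to untreated controls.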

MOLT-4 = test: Cytotoxicity against human MOLT4 cells assessed as cell growth at 10^-5 M after 48 hrs by SRB assay; assay type: functional; conditions: MOLT-4, 48 h, read-out: Activity; summary of the method: as §1
SNB-75 = test: Cytotoxicity against human SNB75 cells assessed as cell growth at 10^-5 M after 48 hrs by SRB assay; assay type: functional; conditions: SNB-75, 48 h, read-out: Activity; summary of the method: as §2
LOX IMVI = test: Cytotoxicity against human LOXIMVI cells assessed as cell growth at 10^-5 M after 48 hrs by SRB assay; assay type: functional; conditions: read-out: Activity; summary of the method: as §1
[1] = Induction of nitric oxide release in phosphate buffer at pH 7.4 at 0.1 mM after 2 hrs by Griess method in presence of 0.5 mM of N-acetylcysteine; assay type: physicochemical; conditions: pH 7.4, 2 h, 100 µM
Summary of the method: (§3)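 Compound in DMF diluted to final 10^-4 M in 1:1 50 mM phosphate buffer pH 7.4/MeOH with 5×10^-4 M N-acetylcysteine, 37 °C. Aliquot mixed with Griess reagent, 10 min at room temperature, A546 read. Nitrite quantified against sodium nitrite standards (10–80 nmol/mL); NO expressed as mol/mol. n = 4 reaction mixtures per compound.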

Rattus norvegicus [2] = test: Antiinflammatory activity in albino rat assessed as inhibition of carrageenan-induced paw edema at 0.28 mmol/kg, po after 4 hrs relative to control; assay type: functional
Summary of the method: (§4)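 Adult male albino rats (120–140 g), four per group, fasted 24 h with water allowed. Test agent suspended in 0.5% w/v aqueous CMC and given orally at 0.28 mmol/kg; controls received CMC alone. After 30 min, 0.1 mL fresh 1% carrageenan in saline was injected subplantar into the right hind paw and saline into the left. Paw thickness was measured by Vernier caliper; % inhibition = [(VR−VL)control − (VR−VL)treated]/(VR−VL)control ×100. Mean ± SEM, one-way ANOVA.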

U-251 = test: Cytotoxicity against human U251 cells assessed as cell growth at 10^-5 M after 48 hrs by SRB assay; assay type: functional; conditions: U-251, 48 h, read-out: Activity; summary of the method: as §2
OVCAR-8 = test: Cytotoxicity against human OVCAR8 cells assessed as cell growth at 10^-5 M after 48 hrs by SRB assay; assay type: functional; conditions: OVCAR-8, 48 h, read-out: Activity; summary of the method: as §1
BT-549 = test: Cytotoxicity against human BT549 cells assessed as cell growth at 10^-5 M after 48 hrs by SRB assay; assay type: functional; conditions: BT-549, 48 h, read-out: Activity; summary of the method: as §1
[3] = Cytotoxicity against human EKVX cells assessed as cell growth at 10^-5 M after 48 hrs by SRB assay; assay type: functional; conditions: read-out: Activity; summary of the method: as §1
CAKI-1 = test: Cytotoxicity against human CAKI-1 cells assessed as cell growth at 10^-5 M after 48 hrs by SRB assay; assay type: functional; conditions: CAKI-1, 48 h, read-out: Activity; summary of the method: as §1
UO-31 = test: Cytotoxicity against human UO31 cells assessed as cell growth at 10^-5 M after 48 hrs by SRB assay; assay type: functional; conditions: UO-31, 48 h, read-out: Activity; summary of the method: as §2
SW-620 = test: Cytotoxicity against human SW620 cells assessed as cell growth at 10^-5 M after 48 hrs by SRB assay; assay type: functional; conditions: SW-620, 48 h, read-out: Activity; summary of the method: as §2
HL-60(TB) = test: Cytotoxicity against human HL-60(TB) cells assessed as cell growth at 10^-5 M after 48 hrs by SRB assay; assay type: functional; conditions: HL-60, 48 h, read-out: Activity
Summary of the method: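 NCI 60-cell-line one-dose screen: compound added to cultures at a single concentration of 10^-5 M, incubated 48 h. End point by sulforhodamine B protein staining, read spectrophotometrically. Value is percent growth of treated cells relative to untreated control cells.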

COLO 205 = test: Cytotoxicity against human COLO205 cells assessed as cell growth at 10^-5 M after 48 hrs by SRB assay; assay type: functional; conditions: COLO 205, 48 h, read-out: Activity; summary of the method: as §1
[4] = Induction of nitric oxide release in phosphate buffer at pH 7.4 at 0.1 mM after 1 hr by Griess method in presence of 0.5 mM of N-acetylcysteine; assay type: physicochemical; conditions: pH 7.4, 1 h, 100 µM; summary of the method: as §3
HOP-62 = test: Cytotoxicity against human HOP62 cells assessed as cell growth at 10^-5 M after 48 hrs by SRB assay; assay type: functional; conditions: HOP-62, 48 h, read-out: Activity; summary of the method: as §1
Rattus norvegicus [5] = test: Antiinflammatory activity in albino rat assessed as inhibition of carrageenan-induced paw edema at 0.28 mmol/kg, po after 2 hrs relative to control; assay type: functional; summary of the method: as §4
SF-268 = test: Cytotoxicity against human SF268 cells assessed as cell growth at 10^-5 M after 48 hrs by SRB assay; assay type: functional; conditions: SF-268, 48 h, read-out: Activity; summary of the method: as §1
NCI-H522 = test: Cytotoxicity against human NCI-H522 cells assessed as cell growth at 10^-5 M after 48 hrs by SRB assay; assay type: functional; conditions: NCI-H522, 48 h, read-out: Activity; summary of the method: as §1
Rattus norvegicus [6] = test: Antiinflammatory activity in albino rat assessed as inhibition of carrageenan-induced paw edema at 0.28 mmol/kg, po after 5 hrs relative to control; assay type: functional; summary of the method: as §4
HCT-116 = test: Cytotoxicity against human HCT116 cells assessed as cell growth at 10^-5 M after 48 hrs by SRB assay; assay type: functional; conditions: HCT-116, 48 h, read-out: Activity; summary of the method: as §1
RPMI-8226 = test: Cytotoxicity against human RPMI8226 cells assessed as cell growth at 10^-5 M after 48 hrs by SRB assay; assay type: functional; conditions: RPMI-8226, 48 h, read-out: Activity; summary of the method: as §1
OVCAR-5 = test: Cytotoxicity against human OVCAR5 cells assessed as cell growth at 10^-5 M after 48 hrs by SRB assay; assay type: functional; conditions: OVCAR-5, 48 h, read-out: Activity; summary of the method: as §1
Rattus norvegicus [7] = test: Antiinflammatory activity in albino rat assessed as inhibition of carrageenan-induced paw edema at 0.28 mmol/kg, po after 1 hr relative to control; assay type: functional; summary of the method: as §4
Rattus norvegicus [8] = test: Antiinflammatory activity in albino rat assessed as inhibition of carrageenan-induced paw edema at 0.28 mmol/kg, po after 3 hrs relative to control; assay type: functional; summary of the method: as §4
M14 = test: Cytotoxicity against human M14 cells assessed as cell growth at 10^-5 M after 48 hrs by SRB assay; assay type: functional; conditions: M14, 48 h, read-out: Activity; summary of the method: as §1
Hs-578T = test: Cytotoxicity against human Hs578T cells assessed as cell growth at 10^-5 M after 48 hrs by SRB assay; assay type: functional; conditions: read-out: Activity; summary of the method: as §1

SMILES | growth at 10 µM (NCI-H460) [%] | growth at 10 µM (SN12C) [%] | growth at 10 µM (MOLT-4) [%] | growth at 10 µM (SNB-75) [%] | growth at 10 µM (LOX IMVI) [%] | Activity [1] [mol/mol] | inhibition in vivo at 280 µmol/kg (Rattus norvegicus [2]) [%] | growth at 10 µM (U-251) [%] | growth at 10 µM (OVCAR-8) [%] | growth at 10 µM (BT-549) [%] | growth at 10 µM [3] [%] | growth at 10 µM (CAKI-1) [%] | growth at 10 µM (UO-31) [%] | growth at 10 µM (SW-620) [%] | growth at 10 µM (HL-60(TB)) [%] | growth at 10 µM (COLO 205) [%] | Activity [4] [mol/mol] | growth at 10 µM (HOP-62) [%] | inhibition in vivo at 280 µmol/kg (Rattus norvegicus [5]) [%] | growth at 10 µM (SF-268) [%] | other results
O/N=C(/CSc1nnc(-c2ccccc2)n1-c1ccccc1)c1ccccc1 | 97.3 | 99.7 | 84.8 | 115 | 104 | 0.1 | 79 | 82.3 | 93.2 | 111 | 95.4 | 85.4 | 77.4 | 98.8 | 92.2 | 107 | 0.06 | 109 | 63 | 104 | growth at 10 µM (SF-295): 88%; growth at 10 µM (NCI-H522): 98.5%; inhibition in vivo at 280 µmol/kg (Rattus norvegicus [6]): 75%; growth at 10 µM (HCT-116): 92.3%; growth at 10 µM (RPMI-8226): 85.6%; growth at 10 µM (OVCAR-5): 125%; inhibition in vivo at 280 µmol/kg (Rattus norvegicus [7]): 60%; inhibition in vivo at 280 µmol/kg (Rattus norvegicus [8]): 65%; growth at 10 µM (M14): 103%; growth at 10 µM (Hs-578T): 82.9%
COc1ccc(-c2nnc(SC/C(=N/O)c3ccccc3)n2-c2ccccc2)cc1 | 106 | 97.9 | 70.3 | 103 | 101 | 0.08 | 80 | 98.6 | 102 | 90.5 | 102 | 96.5 | 87.1 | 114 | 95.9 | 116 | 0.08 | 111 | 63 | 117 | growth at 10 µM (SF-295): 89.5%; growth at 10 µM (NCI-H522): 81.6%; inhibition in vivo at 280 µmol/kg (Rattus norvegicus [6]): 73%; growth at 10 µM (HCT-116): 93.2%; growth at 10 µM (RPMI-8226): 73.5%; growth at 10 µM (OVCAR-5): 109%; inhibition in vivo at 280 µmol/kg (Rattus norvegicus [7]): 58%; inhibition in vivo at 280 µmol/kg (Rattus norvegicus [8]): 63%; growth at 10 µM (M14): 106%; growth at 10 µM (Hs-578T): 107%
COc1ccc(-c2nnc(SC/C(=N/O)c3ccccc3)n2-c2ccccc2)cc1OC | 114 | 94.5 | 81.8 | 91.4 | 90.3 | 0.17 | 81 | 101 | 90.7 | 92.4 | 101 | 98.4 | 80.1 | 110 | 68.2 | 100 | 0.15 | 99.2 | 61 | 110 | growth at 10 µM (NCI-H522): 88.8%; inhibition in vivo at 280 µmol/kg (Rattus norvegicus [6]): 78%; growth at 10 µM (HCT-116): 92%; growth at 10 µM (RPMI-8226): 69.4%; growth at 10 µM (OVCAR-5): 100%; inhibition in vivo at 280 µmol/kg (Rattus norvegicus [7]): 55%; inhibition in vivo at 280 µmol/kg (Rattus norvegicus [8]): 67%; growth at 10 µM (M14): 98.9%; growth at 10 µM (Hs-578T): 105%
